How the values were obtained:
[1] = Distribution coefficient, log D of the compound; format: physicochemical; details: octanol/water
Procedure, shortened: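 Calculated at pH 7.4 by ACD software. Experimental values came from RP-HPLC on a C18 column at 25 °C and 0.30 mL/min, using 10 mM ammonium acetate pH 7.4 versus acetonitrile (5→98% over 30 min). Injection was 2 µL of a 1 mM DMSO solution with diode-array detection. Retention time was calibrated against six reference compounds.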

[2] = biological target: T1, Neuropeptide Y receptor type 1 (Homo sapiens, UniProt P25929); test: Displacement of [3H]UR-MK114 from NPY1 receptor in human SK-N-MC cells; format: cell-based
T1 sequence (P25929 whole entry): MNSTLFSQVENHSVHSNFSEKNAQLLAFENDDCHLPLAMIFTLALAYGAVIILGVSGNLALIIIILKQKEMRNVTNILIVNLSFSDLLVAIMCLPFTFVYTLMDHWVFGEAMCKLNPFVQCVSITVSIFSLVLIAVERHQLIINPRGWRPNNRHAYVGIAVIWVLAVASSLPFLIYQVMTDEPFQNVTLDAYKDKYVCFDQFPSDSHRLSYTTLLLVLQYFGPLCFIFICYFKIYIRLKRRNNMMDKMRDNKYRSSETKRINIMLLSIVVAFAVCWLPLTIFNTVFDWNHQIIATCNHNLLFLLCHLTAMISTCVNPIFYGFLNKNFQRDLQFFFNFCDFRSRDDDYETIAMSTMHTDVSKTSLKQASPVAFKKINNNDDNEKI
Procedure, shortened: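 Data were fitted with four-parameter sigmoidal curves. IC50 was converted to Ki by Cheng–Prusoff using the radioligand KD. Mean ± SEM of two or three independent experiments. Assay period from solution preparation to read-out was 60–90 min.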

[3] = biological target: T2, Neuropeptide Y receptor type 1 (Homo sapiens) (UniProt P25929); test: Antagonist activity at NPY1 receptor in human HEL cells assessed as inhibition of NPY-induced calcium mobilization by Fura-2 assay; format: functional, cell-based
T2 sequence (whole entry): T1 sequence (P25929 whole entry)

| Structure (SMILES) | logD ([1]; read-out: logD) | Ki ([2]; read-out: Ki) | Kb [3] | further results |
| --- | --- | --- | --- | --- |
| N=C(NCCC[C@@H](NC(=O)C(c1ccccc1)c1ccccc1)C(=O)NCc1ccc(O)cc1)NC(=O)CCC(=O)NCCNC(=O)c1ccc(F)cc1 | 3.5 | – | – | – |
| CC(=O)OC[C@@H](OC(C)=O)[C@@H](OC(C)=O)[C@H](OC(C)=O)[C@@H](OC(C)=O)C(=O)NC(N)=NCCC[C@@H](NC(=O)C(c1ccccc1)c1ccccc1)C(=O)NCc1ccc(O)cc1 | 3.5 | 83 nM | – | – |
| N=C(NCCC[C@@H](NC(=O)C(c1ccccc1)c1ccccc1)C(=O)NCc1ccc(O)cc1)NC(=O)CCCn1cc(CO)nn1 | 1.8 | 3 nM | 0.4 nM | – |
| N=C(NCCC[C@@H](NC(=O)C(c1ccccc1)c1ccccc1)C(=O)NCc1ccc(O)cc1)NC(=O)COCCOCCOCC(=O)NCCNC(=O)c1ccc2ccc3cccc4ccc1c2c34 | 6 | 59 nM | – | – |
| CCC(=O)NCCNCCNC(=O)CCC(=O)NC(=N)NCCC[C@@H](NC(=O)C(c1ccccc1)c1ccccc1)C(=O)NCc1ccc(O)cc1 | -0.6 | – | – | – |
| N=C(NCCC[C@@H](NC(=O)C(c1ccccc1)c1ccccc1)C(=O)NCc1ccc(O)cc1)NC(=O)CCCc1ccc2ccc3cccc4ccc1c2c34 | 7.6 | 270 nM | – | – |
| CCCCCCCCCCCCC#CC#CCCCCCCCCC(=O)NC(=N)NCCC[C@@H](NC(=O)C(c1ccccc1)c1ccccc1)C(=O)NCc1ccc(O)cc1 | – | 1500 nM | 140 nM | – |
| N=C(NCCC[C@@H](NC(=O)C(c1ccccc1)c1ccccc1)C(=O)NCc1ccc(O)cc1)NC(=O)CCC(=O)OC[C@H]1O[C@@H](O)[C@H](O)[C@@H](O)[C@H]1O | 0.9 | 41 nM | 510 nM | – |
| N=C(NCCC[C@@H](NC(=O)C(c1ccccc1)c1ccccc1)C(=O)NCc1ccc(O)cc1)NC(=O)CCCn1cc(CN)nn1 | – | – | 14 nM | – |
| CC(=O)OC[C@@H](OC(C)=O)[C@@H](OC(C)=O)[C@H](OC(C)=O)[C@@H](OC(C)=O)C(=O)NC(=N)NCCC[C@@H](NC(=O)C(c1ccccc1)c1ccccc1)C(=O)NCc1ccc(O)cc1 | – | – | 110 nM | – |
| N=C(N)NCCC[C@@H](NC(=O)C(c1ccccc1)c1ccccc1)C(=O)NCc1ccc(O)cc1 | 0.7 | – | – | – |
| CCCCCCCCCCCCCCCC(=O)NC(=N)NCCC[C@@H](NC(=O)C(c1ccccc1)c1ccccc1)C(=O)NCc1ccc(O)cc1 | – | – | 170 nM | – |
| N=C(NCCC[C@@H](NC(=O)C(c1ccccc1)c1ccccc1)C(=O)NCc1ccc(O)cc1)NC(=O)c1ccc2ccc3cccc4ccc1c2c34 | 7.2 | – | – | Ki ([2]; sk-n-mc): Not Active |

Now from value to molecule, other results behind:

| logD ([1]; read-out: logD) | Ki ([2]; read-out: Ki) | Kb [3] | Structure (SMILES) | further results |
| --- | --- | --- | --- | --- |
| -0.3 | 51 nM | 18 nM | N=C(N)NCCCCCC(=O)NC(=N)NCCC[C@@H](NC(=O)C(c1ccccc1)c1ccccc1)C(=O)NCc1ccc(O)cc1 | – |
| 0.7 | 73 nM | – | NC(=NCCC[C@@H](NC(=O)C(c1ccccc1)c1ccccc1)C(=O)NCc1ccc(O)cc1)NC(=O)CCCCCCC(=O)NCCC(=O)O | – |
| 2.9 | 260 nM | – | COC(=O)CCNC(=O)CCCCCCC(=O)NC(N)=NCCC[C@@H](NC(=O)C(c1ccccc1)c1ccccc1)C(=O)NCc1ccc(O)cc1 | – |
| -0.3 | 130 nM | 230 nM | N=C(NCCC[C@@H](NC(=O)C(c1ccccc1)c1ccccc1)C(=O)NCc1ccc(O)cc1)NC(=O)CCCCCCC(=O)NCCN | – |
| 3.9 | 0.9 nM | – | COC(=O)CCCCCCC(=O)NC(N)=NCCC[C@@H](NC(=O)C(c1ccccc1)c1ccccc1)C(=O)NCc1ccc(O)cc1 | – |
| 1.7 | 6.7 nM | – | NCc1cn(CCCC(=O)NC(N)=NCCC[C@@H](NC(=O)C(c2ccccc2)c2ccccc2)C(=O)NCc2ccc(O)cc2)nn1 | – |
| -1.8 | – | – | N=C(NCCC[C@@H](NC(=O)C(c1ccccc1)c1ccccc1)C(=O)NCc1ccc(O)cc1)NC(=O)CCC(=O)NCCNCCN | – |
| – | – | 0.06 nM | COC(=O)CCCCCCC(=O)NC(=N)NCCC[C@@H](NC(=O)C(c1ccccc1)c1ccccc1)C(=O)NCc1ccc(O)cc1 | – |
| -1.3 | – | – | N=C(NCCC[C@@H](NC(=O)C(c1ccccc1)c1ccccc1)C(=O)NCc1ccc(O)cc1)NC(=O)CCC(=O)NCCN | – |
| 4.6 | 40 nM | 1.1 nM | N=C(NCCC[C@@H](NC(=O)C(c1ccccc1)c1ccccc1)C(=O)NCc1ccc(O)cc1)NC(=O)CCCCCCC(=O)NCCC(=O)OCc1ccccc1 | – |
| -1.4 | – | – | N=C(N)NCCNC(=O)CCC(=O)NC(=N)NCCC[C@@H](NC(=O)C(c1ccccc1)c1ccccc1)C(=O)NCc1ccc(O)cc1 | – |
| – | – | 170 nM | COC(=O)CCNC(=O)CCCCCCC(=O)NC(=N)NCCC[C@@H](NC(=O)C(c1ccccc1)c1ccccc1)C(=O)NCc1ccc(O)cc1 | – |
| – | 460 nM | – | CCCCCCCCCCCCCCCC(=O)NC(N)=NCCC[C@@H](NC(=O)C(c1ccccc1)c1ccccc1)C(=O)NCc1ccc(O)cc1 | logD [1]: 9.4 |
| – | – | 450 nM | N=C(NCCC[C@@H](NC(=O)C(c1ccccc1)c1ccccc1)C(=O)NCc1ccc(O)cc1)NC(=O)CCCCCCC(=O)NCCC(=O)O | – |
